In ChEMBL document CHEMBL1140539, “Modification of cap group in delta-lactam-based histone deacetylase (HDAC) inhibitors” (Bioorg Med Chem Lett, 2007):

Columns and labels:
PC-3 = experiment: Growth inhibition of human PC3 cells by SRB assay; assay type: functional
ACHN = experiment: Growth inhibition of human ACHN cells by SRB assay; assay type: functional
NUGC-3 = experiment: Growth inhibition of human NUGC3 cells by SRB assay; assay type: functional
MDA-MB-231 [1] = experiment: Growth inhibition of human MDA-MB-231 cells by SRB assay; assay type: functional
HCT-15 = experiment: Growth inhibition of human HCT15 cells by SRB assay; assay type: functional
Histone deacetylase = experiment: Inhibition of HDAC in HeLa cell lysates; assay type: protein assay, Homo sapiens
MDA-MB-231 [2] = experiment: Antitumor activity against MDA-MB-231 cells xenografted BALB/c nude mouse at 30 mg/kg, ip for 15 days; assay type: functional, Homo sapiens; conditions: MDA-MB-231, ip, 360 h, route intraperitoneal
MDA-MB-231 [3] = experiment: Antitumor activity against MDA-MB-231 cells xenografted BALB/c nude mouse assessed as body weight at 30 mg/kg, ip for 15 days; assay type: functional, Homo sapiens; conditions: route intraperitoneal
In short: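 Nude mice carrying MDA-MB-231 human breast xenografts were dosed once daily by intraperitoneal injection at 30 mg/kg. Dosing began once tumours reached 50–60 mm³.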

[4] = molecular target: Histone deacetylase (Homo sapiens) (UniProt Q13547+O15379+Q9UBN7+Q92769+Q9UQL6+Q8WUI4+Q9BY41+Q96DB2+P56524+Q9UKV0+Q969S8); conditions: HeLa

SMILES	GI50 (PC-3) [µM]	GI50 (ACHN) [µM]	GI50 (MDA-MB-231 [1]) [µM]	GI50 (HCT-15) [µM]	IC50 (Histone deacetylase) [µM]	IC50 [4] [µM]	GI50 (NUGC-3) [µM]	inhibition in vivo at 30 mg/kg (MDA-MB-231 [2]) [%]	Activity (MDA-MB-231 [3]) [%]
O=C(CCC1=CCCN(CCCc2ccc(-c3ccccc3)cc2)C1=O)NO	3.23	2.49	1.04	3.19	0.27	–	3.7	–	–
CC(=O)Nc1ccc(CN2CCC=C(CCC(=O)NO)C2=O)cc1	> 10	–	–	–	0.82	–	–	–	–
COc1ccccc1CN1CCC=C(CCC(=O)NO)C1=O	> 10	> 10	> 10	> 10	0.86	–	–	–	–
O=C(CCC1=CCCN(Cc2ccc(F)cc2)C1=O)NO	–	–	–	9.96	0.56	–	–	–	–
COc1ccc(CN2CCC=C(CCC(=O)NO)C2=O)cc1	7.08	1.67	3.86	6.89	0.44	–	–	–	–
O=C(CCC1=CCCN(Cc2ccc3ccccc3c2)C1=O)NO	–	–	–	–	–	> 10	–	–	–
O=C(CCC1=CCCN(Cc2ccc(NC(=O)c3ccccc3)cc2)C1=O)NO	> 10	> 10	6.03	> 10	0.51	–	> 10	–	–
O=C(CCCCCCC(=O)Nc1ccccc1)NO [VORINOSTAT]	–	2.22	–	–	–	–	–	–	100
COc1cccc(CN2CCC=C(CCC(=O)NO)C2=O)c1	> 10	7.6	3.92	9.03	1.94	–	–	–	–
Cc1cccc(CN2CCC=C(CCC(=O)NO)C2=O)c1	> 10	4.38	8.12	> 10	1.9	–	–	–	–
Cc1ccccc1CN1CCC=C(CCC(=O)NO)C1=O	> 10	> 10	4.92	> 10	2.97	–	–	–	–
Cc1ccc(CN2CCC=C(CCC(=O)NO)C2=O)cc1	8.1	5	1.43	8.51	2.1	–	–	–	–

Second part, led by results:

GI50 (PC-3) [µM]	GI50 (ACHN) [µM]	GI50 (MDA-MB-231 [1]) [µM]	GI50 (HCT-15) [µM]	IC50 (Histone deacetylase) [µM]	IC50 [4] [µM]	SMILES	GI50 (NUGC-3) [µM]	inhibition in vivo at 30 mg/kg (MDA-MB-231 [2]) [%]	Activity (MDA-MB-231 [3]) [%]
0.3	0.46	0.56	0.53	0.03	–	O=C(CCC1=CCCN(CCCc2ccc3ccccc3c2)C1=O)NO	0.79	–	–
3.01	5.21	0.47	> 10	0.23	–	O=C(CCC1=CCCN(Cc2ccc([N+](=O)[O-])cc2)C1=O)NO	1.11	–	–
1.69	1.82	1.47	1.67	0.11	–	O=C(CCC1=CCCN(CCCCc2cccc3ccccc23)C1=O)NO	2.01	–	–
2.58	6.62	2.53	5.43	0.32	–	O=C(CCC1=CCCN(CCc2cccc3ccccc23)C1=O)NO	3.26	–	–
0.61	1.18	0.28	1.16	0.037	–	O=C(CCC1=CCCN(CCc2ccc3ccccc3c2)C1=O)NO	0.37	51	94
0.53	1.18	0.28	1	0.23	–	O=C(CCC1=CCCN(CCc2ccc(-c3ccccc3)cc2)C1=O)NO	1.65	–	–
2.95	2.67	1.28	4.56	0.2	–	O=C(CCC1=CCCN(CCCCc2ccc(-c3ccccc3)cc2)C1=O)NO	4.2	–	–
1.8	0.37	0.56	> 10	0.59	–	Cc1ccc(S(=O)(=O)Nc2ccc(CN3CCC=C(CCC(=O)NO)C3=O)cc2)cc1	–	–	–
3.15	2.48	1.63	1.72	0.45	–	O=C(CCC1=CCCN(Cc2ccc(Br)cc2)C1=O)NO	–	–	–
